# Assay results as given in ChEMBL document CHEMBL1143239, “The synthesis of bivalent 2beta-carbomethoxy-3beta-(3,4-dichlorophenyl)-8-heterobicyclo[3.2.1]octanes as probes for proximal binding sites on the dopamine and serotonin transporters” (Bioorg Med Chem, 2008).
# Tests used:
# [1] = biological target: Sodium-dependent dopamine transporter (Homo sapiens, UniProt Q01959); test: Displacement of [3H]WIN-35428 from human DAT expressed in transfected cell membrane; format: cell membranes
# Summary of the method: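 Membranes from transfected cells stably expressing hDAT, labelled with [3H]WIN35,428 at 4 nM final, with serial drug dilutions made from DMSO stocks. Buffer Tris.HCl 50 mM, pH 7.4, NaCl 100 mM. Incubated 1 h at 22 °C. Filtered over 0.1% PEI-presoaked GF/B filters and counted. Nonspecific binding defined with 100 μM (-)-cocaine. IC50 reported as mean ± SEM of ≥3 experiments, each in triplicate.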
# [2] = biological target: Sodium-dependent serotonin transporter (Homo sapiens, UniProt P31645); test: Displacement of [3H]-citalopram from human SERT expressed in HEK293 cell membrane; format: cell membranes
# Sodium-dependent serotonin transporter, sequence (P31645 whole entry): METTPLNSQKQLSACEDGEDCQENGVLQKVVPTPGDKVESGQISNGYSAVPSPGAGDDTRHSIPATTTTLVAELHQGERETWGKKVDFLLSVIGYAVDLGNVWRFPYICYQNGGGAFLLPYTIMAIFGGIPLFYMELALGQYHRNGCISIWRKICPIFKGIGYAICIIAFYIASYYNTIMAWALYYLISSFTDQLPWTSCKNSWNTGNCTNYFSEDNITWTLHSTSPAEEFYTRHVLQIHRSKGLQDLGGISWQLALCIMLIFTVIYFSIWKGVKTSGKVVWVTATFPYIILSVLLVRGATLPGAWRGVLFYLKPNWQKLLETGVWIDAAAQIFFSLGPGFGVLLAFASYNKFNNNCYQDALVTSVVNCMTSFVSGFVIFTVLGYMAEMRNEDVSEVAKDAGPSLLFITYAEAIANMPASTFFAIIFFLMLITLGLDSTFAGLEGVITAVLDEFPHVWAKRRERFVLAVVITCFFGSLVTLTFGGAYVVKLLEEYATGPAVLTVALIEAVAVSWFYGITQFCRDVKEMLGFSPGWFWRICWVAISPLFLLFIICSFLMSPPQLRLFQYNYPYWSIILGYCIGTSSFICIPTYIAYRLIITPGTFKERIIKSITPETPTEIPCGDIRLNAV
# Summary of the method: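 Competition binding on membranes of HEK-293 cells stably expressing SERT cDNA. [3H]citalopram fixed at 1 nM final, with a range of drug concentrations. Buffer Tris.HCl 50 mM, pH 7.4, NaCl 100 mM. Incubation 2 h at 0–4 °C, started by adding membranes. Rapid filtration through PEI-soaked GF/B filters, then scintillation counting. Nonspecific binding defined with 10 μM fluoxetine. IC50 reported as mean ± SEM of ≥3 experiments, each in triplicate.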
# Sodium-dependent dopamine transporter, sequence (Q01959 whole entry): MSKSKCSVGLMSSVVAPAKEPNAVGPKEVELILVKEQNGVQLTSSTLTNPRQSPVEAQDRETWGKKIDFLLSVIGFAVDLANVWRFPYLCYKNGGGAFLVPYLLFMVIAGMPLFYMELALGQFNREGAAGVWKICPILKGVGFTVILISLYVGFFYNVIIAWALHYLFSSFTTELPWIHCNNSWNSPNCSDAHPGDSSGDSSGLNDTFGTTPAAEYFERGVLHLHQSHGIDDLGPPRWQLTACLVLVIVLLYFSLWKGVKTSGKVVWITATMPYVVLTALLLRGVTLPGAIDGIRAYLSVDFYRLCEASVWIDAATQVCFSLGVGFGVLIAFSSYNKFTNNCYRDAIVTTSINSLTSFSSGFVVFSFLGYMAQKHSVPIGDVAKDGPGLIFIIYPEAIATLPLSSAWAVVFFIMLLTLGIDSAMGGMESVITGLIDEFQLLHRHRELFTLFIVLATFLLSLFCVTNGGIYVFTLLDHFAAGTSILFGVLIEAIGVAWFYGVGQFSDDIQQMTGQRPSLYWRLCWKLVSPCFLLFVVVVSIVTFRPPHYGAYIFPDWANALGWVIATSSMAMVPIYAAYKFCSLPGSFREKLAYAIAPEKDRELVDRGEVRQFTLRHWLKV
Compound,IC50 [1] [nM],IC50 [2] [nM]
CN1C2CCC1[C@@H](COC(=O)CCCCC(=O)OC[C@@H]1C3CCC(C[C@@H]1c1ccc(Cl)c(Cl)c1)N3C)[C@@H](c1ccc(Cl)c(Cl)c1)C2,28,56
COC(=O)[C@@H]1C2CCC(C[C@@H]1c1ccc(Cl)c(Cl)c1)N2C (stereo not given in full),,2.5
COC(=O)[C@@H]1C2CCC(C[C@@H]1c1ccc(Cl)c(Cl)c1)O2 (stereo not given in full),3.3,4.7
CN1C2CCC1[C@@H](COC(=O)CCCCCCCCC(=O)OC[C@@H]1C3CCC(C[C@@H]1c1ccc(Cl)c(Cl)c1)N3C)[C@@H](c1ccc(Cl)c(Cl)c1)C2,31,17
CCCCCCC(=O)OC[C@H]1[C@@H](c2ccc(Cl)c(Cl)c2)CC2CC[C@H]1N2C,8,53
CN1C2CC[C@@H]1[C@@H](COC(=O)CCC(=O)OC[C@@H]1C3CCC(C[C@@H]1c1ccc(Cl)c(Cl)c1)S3)[C@@H](c1ccc(Cl)c(Cl)c1)C2,55,593
CN1C2CCC1[C@@H](COC(=O)CCC(=O)OC[C@@H]1C3CCC(C[C@@H]1c1ccc(Cl)c(Cl)c1)N3C)[C@@H](c1ccc(Cl)c(Cl)c1)C2,12,106
O=C(CCC(=O)OC[C@@H]1C2CCC(C[C@@H]1c1ccc(Cl)c(Cl)c1)S2)OC[C@@H]1C2CCC(C[C@@H]1c1ccc(Cl)c(Cl)c1)O2 (stereo not given in full),2960,992
CN1C2CCC1[C@@H](COC(=O)CCCCCCC(=O)OC[C@@H]1C3CCC(C[C@@H]1c1ccc(Cl)c(Cl)c1)N3C)[C@@H](c1ccc(Cl)c(Cl)c1)C2,11,31
CN1C2CC[C@@H]1[C@@H](COC(=O)CCC(=O)OC[C@H]1[C@@H](c3ccc(Cl)c(Cl)c3)CC3CC[C@H]1O3)[C@@H](c1ccc(Cl)c(Cl)c1)C2,67,405
O=C(CCC(=O)OC[C@@H]1C2CCC(C[C@@H]1c1ccc(Cl)c(Cl)c1)S2)OC[C@@H]1C2CCC(C[C@@H]1c1ccc(Cl)c(Cl)c1)S2,1540,2200
CN1C2CCC1[C@@H](COC(=O)CCCCCCCCCCC(=O)OC[C@@H]1C3CCC(C[C@@H]1c1ccc(Cl)c(Cl)c1)N3C)[C@@H](c1ccc(Cl)c(Cl)c1)C2,115,140
COC(=O)[C@@H]1C2CCC(C[C@@H]1c1ccc(Cl)c(Cl)c1)S2 (stereo not given in full),2,3
